MEKK2 WT-MEK5: raises or lowers MEK5 binding to wildtype human MEKK2 PB1 domain. bead flow cytometry, Alexa488-MEK5 binding to MEKK2 WT; actives lie on both sides. binding response (% of control), % at 10 µM. Q9Y2U5. AID 1531. hit rate 1.1% among 290,000; in the data active = binding response below about 67% or above about 130%
MEKK2mut PB1 HTS: signal of MEK5 binding to mutant human MEKK2 PB1 domain; percent response, % at 10 µM; hit rate 0.35% among 290,000; bead flow cytometry, Alexa488-MEK5 binding to MEKK2 mutant; in the data active = percent response above about 24%, passing the limit was not always enough
MEKK3 PB1 HTS: MEKK3-MEK5 PB1 interaction, increase or decrease. Q99759. bead-based flow cytometry, Alexa488-MEK5 binding to MEKK3; actives lie on both sides; 0 = blocked by unlabeled MEK5, 100 = vehicle. binding response (% of control), % at 10 µM. hit rate 1.4% among 290,000. AID 1529;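 active = binding response more than 3 SD above or below the average of its plate-row segment, actives on both sides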;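 also: Alexa488 bead fluorescence after subtracting the streptavidin-only scavenger bead signal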
Target sequence (Q99759 whole entry, looked up): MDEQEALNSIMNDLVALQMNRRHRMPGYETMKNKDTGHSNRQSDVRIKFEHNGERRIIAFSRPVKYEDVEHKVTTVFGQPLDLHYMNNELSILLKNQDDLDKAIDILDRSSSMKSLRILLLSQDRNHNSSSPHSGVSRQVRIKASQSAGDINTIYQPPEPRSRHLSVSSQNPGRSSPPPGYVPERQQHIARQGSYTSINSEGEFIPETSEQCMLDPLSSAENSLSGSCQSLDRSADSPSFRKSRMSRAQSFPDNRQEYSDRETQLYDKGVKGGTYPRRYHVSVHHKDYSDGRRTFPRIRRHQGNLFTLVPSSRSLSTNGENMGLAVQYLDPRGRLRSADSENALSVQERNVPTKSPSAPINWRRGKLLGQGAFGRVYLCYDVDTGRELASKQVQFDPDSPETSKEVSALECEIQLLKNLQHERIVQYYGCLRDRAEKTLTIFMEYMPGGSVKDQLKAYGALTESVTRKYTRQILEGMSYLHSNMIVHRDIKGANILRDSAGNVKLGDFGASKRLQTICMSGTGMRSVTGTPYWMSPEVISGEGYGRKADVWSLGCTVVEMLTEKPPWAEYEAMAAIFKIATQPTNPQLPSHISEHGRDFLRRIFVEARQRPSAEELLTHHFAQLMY
Hep lipid drop: hepatic lipid droplet formation modulation; inhibition, % at 6.5 µM; AML12 mouse hepatocytes, oleate lipid droplets, BODIPY imaging; hit rate 0.4% among 240,000;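 active = lipid droplet intensity inhibited by at least 50%, with more than 500 cells counted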
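Test system: AML12 mouse liver cells; schedule: overnight exposure; technique: high-content imaging of BODIPY-stained droplets and DAPI nuclei; read-out: % inhibition of corrected integrated BODIPY droplet signal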
Lipid drop inh: confirmation of inhibitors of hepatic lipid droplet formation. shares compounds with Hep lipid drop. AML12 mouse hepatocytes, BODIPY lipid droplet imaging; droplets induced with 100 µM oleic acid. inhibition, % at 5.2 µM. hit rate 65% among 870. AID 463183;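 active = inhibition of lipid droplet metric at least 50%, with more than 300 cells in each of four replicates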;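 also: plate controls were DMSO with oleic acid for no effect and 5 µM Triacsin-C for full effect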
AML12 cytotox: counter-screen for cytotoxicity in AML12 mouse hepatocytes; shares compounds with Hep lipid drop; DAPI nuclear morphology cytotoxicity imaging; hits give high values; cells fed 100 µM oleate overnight; z-score at 5 µM; hit rate 3% among 870; in the data active = z-score above about 6.3;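 also: compound exposure lasted overnight at 37 °C before fixation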
AML12 tox conf: AML12 hepatocyte cytotoxicity, confirmed | shares compounds with Hep lipid drop | AML12 mouse hepatocyte viability, ATP luminescence; cells loaded with 100 µM oleic acid | cytotoxicity, % at 50 µM | 530 tested, under 10 active | AID 463219;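 active = cytotoxicity above 50% in each of four replicates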;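 also: compound exposure lasted overnight at 37 °C before the ATP read; 0% = DMSO-treated cells and 100% = wells with no cells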
* = called active by the depositor; x = no result shown. Rows were chosen to be rich in hits. Some 2.6% of all compounds tested hit in one or more screens of this group.

SMILES | MEKK2 WT-MEK5 | MEKK2mut PB1 HTS | MEKK3 PB1 HTS | Hep lipid drop | Lipid drop inh | AML12 cytotox | AML12 tox conf
O=C(c1ccc2c(c1)OCO2)C1CCCN(Cc2ccc(OC(F)F)cc2)C1 (configuration not stated) | 108.0 | 4.0 | 101.0 | -26.0 | x | x | x
CCOC(=O)CSc1c(-c2cccs2)[nH]c2ccccc12 | 99.0 | -1.0 | 102.0 | 82.9* | 95.4* | -0.712 | 3.7
CCn1nc(C)c([N+](=O)[O-])c1C(=O)NNC(=O)c1ccccc1Cl | 101.0 | 4.0 | 102.0 | -3.9 | x | x | x
COc1ccc(S(=O)(=O)N2CCOCC2)cc1NC(=O)c1ccccc1C | 97.0 | -5.0 | 101.0 | 51.2* | -13.4 | -0.585 | x
O=C(Nc1ccc(NC(=O)c2cc3ccccc3o2)cc1)c1ccco1 | 102.0 | 0.0 | 104.0 | 70.3* | 64.6* | -0.0811 | 10.8
COc1cccc(C2/C(=C(/O)c3ccc4c(c3)CC(C)O4)C(=O)C(=O)N2CC2CCCO2)c1 (configuration not stated) | 102.0 | -2.0 | 100.0 | 15.7 | x | x | x
Cc1cc(C)n2nc(C(=O)N/N=C/c3c4ccccc4cc4ccccc34)nc2n1 | 96.0 | 10.0 | 103.0 | 65.5* | 103.3* | 0.302 | 37.9
CCOC(=O)[C@@H]1[C@H]2COc3ccc(Br)cc3[C@@H]2N2C(=O)N(c3cccc(F)c3)C(=O)[C@@]12C | 91.0 | -7.0 | 96.0 | -2.3 | x | x | x
CC1(C)Oc2ccc3ccc(=O)oc3c2/C(=C/Nc2ccc(O)cc2)C1=O | 99.0 | -2.0 | 97.0 | 56.4* | 94.3* | -0.416 | -11.9
O=C(NCc1ccc(C(=O)O)cc1)OCc1ccccc1 | 73.0 | -21.0 | 74.0 | 63.0* | 14.5 | 0.00193 | x
COc1ccc(NS(=O)(=O)c2ccc(NC(=S)NCC3CCCO3)cc2)cc1 (configuration not stated) | 105.0 | 2.0 | 98.0 | 84.4* | 99.8* | -0.393 | 18.8
COc1ccc(CNC(=O)C2CCCN(C(=O)Nc3ccccc3OC)C2)cc1 (configuration not stated) | 105.0 | 7.0 | 102.0 | 81.1* | 98.8* | -0.726 | 10.1
Cc1ccc(S(=O)(=O)N(C)C)cc1NC(=S)Nc1ccc2cn[nH]c2c1 | 94.0 | 0.0 | 100.0 | 55.8* | 24.8 | -0.934 | x
COc1ccc(F)cc1S(=O)(=O)Nc1cccc(C(=O)O)c1 | 92.0 | -4.0 | 92.0 | 0.1 | x | x | x
Cc1cc(C)cc(-n2cc(C(=O)O)c(=O)cc2C)c1 | 95.0 | -9.0 | 102.0 | -2.0 | x | x | x
CCCc1ccc(Oc2c(-c3ccc(O)c(C)c3O)n[nH]c2C)cc1 | 94.0 | -3.0 | 98.0 | x | x | x | x
CCCCOc1ccc(-c2ncc([N+](=O)[O-])cn2)cc1 | 87.0 | -17.0 | 86.0 | 51.1* | 19.5 | 0.839 | x
COc1ccc(NC(=O)CC2SC3=NCCN3C2=O)cc1 (configuration not stated) | 102.0 | -15.0 | 101.0 | 14.7 | x | x | x
COC(=O)c1ccccc1NC(=O)c1cccnc1 | 107.0 | 10.0 | 102.0 | -2.2 | x | x | x
O=Nc1c(-c2c(O)[nH]c3cc(Br)ccc23)[nH]c2ccccc12 | 77.0 | 1.0 | 88.0 | 75.1* | 111.8* | 2.53 | 67.4*
C/C=C(/C)C(=O)O[C@@H]1[C@H](OC(=O)C=C(C)C)c2c(ccc3ccc(=O)oc23)OC1(C)C | 101.0 | 4.0 | 106.0 | 53.7* | -31.6 | -0.539 | x
COc1ccccc1NC(=O)c1cc(S(=O)(=O)N2CCOCC2)ccc1Cl | 105.0 | 3.0 | 101.0 | 0.4 | x | x | x
OCC[C@@H]1C[C@H](O)[C@@H](O)[C@]2(Cc3ccccc3O2)O1 | 98.0 | -5.0 | 102.0 | 62.3* | 45.0 | 0.0827 | x
COc1cc(NC(=O)c2ccco2)c(OC)cc1NC(=O)CCC(=O)Nc1cc(C)cc(C)c1 | 110.0 | -1.0 | 109.0 | 96.7* | 106.8* | -0.155 | 56.3*
O=C1c2ccccc2-c2c1cccc2C(=O)N1CCCCC1 | 105.0 | 7.0 | 105.0 | -8.7 | x | x | x
SMILES | MEKK2 WT-MEK5 | MEKK2mut PB1 HTS | MEKK3 PB1 HTS | Hep lipid drop | Lipid drop inh | AML12 cytotox | AML12 tox conf
CCOc1ccc(CCNC(=O)CN2C(=O)NC(CCSC)C2=O)cc1OCC (configuration not stated) | 98.0 | 2.0 | 101.0 | 85.1* | 99.6* | 0.328 | 13.9
CCCN1CCc2nc(SCC(=O)Nc3ccc(C)c(Cl)c3)[nH]c(=O)c2C1 | 100.0 | 1.0 | 103.0 | -13.4 | x | x | x
CCOc1ccccc1NC(=O)C1CCN(C(=O)NCc2ccccc2)CC1 | 104.0 | 1.0 | 103.0 | 130.4* | 109.8* | -0.396 | 5.6
CCOc1ccc(CCNC(=O)Cn2c(-c3nonc3N)nc3ccccc32)cc1OCC | 122.0 | 12.0 | 114.0 | 75.2* | 100.8* | 0.986 | 25.1
CCC(C)[C@H](NC(=O)C1CCN(C(=O)[C@H](Cc2ccccc2)NS(=O)(=O)c2ccc(C)cc2)CC1)C(=O)O (some centres not stated) | 104.0 | 9.0 | 104.0 | 0.9 | x | x | x
CCOC(=O)[C@@H]1[C@H]2COc3ccc(Br)cc3[C@@H]2N2C(=O)N(c3ccc(C(F)(F)F)cc3)C(=O)[C@@]12C | 95.0 | -4.0 | 103.0 | 52.5* | 76.2* | -0.138 | 4.5
Cc1c(C(=O)N2CCN(Cc3ccccc3)CC2)oc2c1C(=O)CC(C)(C)C2 | 103.0 | 4.0 | 101.0 | -11.4 | x | x | x
N#C/C(=C\c1ccc(OCC(N)=O)cc1)c1ccccc1 | 102.0 | -1.0 | 99.0 | 14.3 | x | x | x
CCCC1=C(C(=O)OCC)C(c2ccc(OC)c(C)c2OC)C(C#N)=C(N)O1 (configuration not stated) | 94.0 | -1.0 | 99.0 | -14.8 | x | x | x
CCC(=O)Nc1ccc2c(c1)nc(CN1CCN(C(C)=O)CC1)n2C | 104.0 | 3.0 | 104.0 | -0.3 | x | x | x
COc1cc(CC(=O)OCC(=O)N2CC(=O)Nc3ccccc32)cc(OC)c1OC | 93.0 | -5.0 | 103.0 | -11.3 | x | x | x
CCOc1ccc2nc(-c3ccccc3)nc(SCC(=O)Nc3ncc(C)s3)c2c1 | 104.0 | 2.0 | 102.0 | 100.7* | 106.8* | 0.115 | 6.8
COc1ccc2c(c1)c(CC(=O)Nc1ccc(C)cc1)c(C)n2C(=O)c1ccc(Cl)cc1 | 107.0 | 14.0 | 99.0 | 80.2* | 106.1* | 0.0509 | 29.9
O=C(NC(CSSCC(NC(=O)c1ccccc1)C(=O)O)C(=O)O)c1ccccc1 (configuration not stated) | 104.0 | 5.0 | 106.0 | -5.6 | x | x | x
CC1CCCN(CCCOc2ccc(Cl)cc2Br)C1 (configuration not stated) | 100.0 | -1.0 | 99.0 | -13.8 | x | x | x
O=C(NCCCc1ccccc1)c1ccc(CS(=O)Cc2ccccc2Cl)o1 (configuration not stated) | 95.0 | -4.0 | 99.0 | 2.6 | x | x | x
N#C/C(=C\c1ccc([N+](=O)[O-])o1)c1nc2ccccc2[nH]1 | 87.0 | -2.0 | 103.0 | 0.0 | x | x | x

From PubChem
